In series [1] the test system is MS2 coat protein. The experiment in a line: apparent Kd, MS2 coat protein; higher = weaker binding; RNA-MaP array; theophylline 2 mM where present. The gist of the method:
(§1)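 Stalled E. coli RNA polymerase produced the designs on Illumina sequencing-chip clusters. SNAP-549-labelled MS2 coat protein was added from 0.7 or 1.5 nM, doubling to 3 µM, without and then with constant ligand, in 100 mM Tris-HCl pH 7.5, 80 mM KCl, 4 mM MgCl2, BSA, DTT, yeast tRNA and Tween-20. The apparent Kd is the median of filtered per-cluster fits of green signal normalised to red-channel RNA signal and control-cluster median Fmax.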

Series [2] deals with MS2 coat protein. The series can be described thus: apparent Kd, MS2 coat protein; higher = weaker binding; RNA-MaP array; tryptophan 2.4 mM where present. An outline of the steps: as §1
The mark [3] stands for this setting: designed as: ON switch for theophylline, no ligand.
Where [4] appears, read: ligand present: theophylline, designed as: ON switch for theophylline.
[5] abbreviates: designed as: ON switch for tryptophan, no ligand.
[6] abbreviates: ligand present: tryptophan, designed as: ON switch for tryptophan.
The mark [7] stands for this setting: designed as: OFF switch for tryptophan, no ligand.
[8] abbreviates: ligand present: tryptophan, designed as: OFF switch for tryptophan.

The text below walks through data of the EternaBench riboswitch data.

The apparent Kd is the concentration giving half-maximal binding under the conditions of the assay.

Regarding “AUGUCGUUGAAUAUAGCGGCUUGGAGUGAUACCAGUAUGAUCCAAUACCCUUGGCAGCAUAACAUGAGGAUCACCCAUGUUCCAG”, the “apparent Kd” value was 21.3 nM in the series with MS2 coat protein [1] (setting [3]) and 31.6 nM with MS2 coat protein [1] (setting [4]).

As for “CGAAUACUGAGUGAUACCAGUGAAAGAUAACUGUAUACACAUGAGGAUCACCCAUGUACACACCCUUGGCAGCACACUAGAUCGA”, the “apparent Kd” value was 33.3 nM in the series with MS2 coat protein [1] (setting [3]) and 17.4 nM in the series on MS2 coat protein [1] (setting [4]).

Turning to “AAAUAAAUCACAUGAGGAUCACCCAUGGAUACCAGGCCUGGAAACAGCCCUUGGCAGCCACAUGAGGAUCACCCAUGUGCUAAAU”, the “apparent Kd” value in the series with MS2 coat protein [1] (designed as: OFF switch for theophylline, no ligand) was 190 nM; in the series on MS2 coat protein [1] (ligand present: theophylline, designed as: OFF switch for theophylline), 198 nM.

For “AGUACUCGAACGGAUACCAGCCGGACAUGAGGAUCACCCAUGUCCUACCUAUGUUCGGUUGGCCCUUGGCAGCCGUUCGUGUACA”, the “apparent Kd” value was determined as 215 nM with MS2 coat protein [1] (setting [3]) and 51 nM with MS2 coat protein [1] (setting [4]).

Take “ACAUGAGGAUCACCCAUGUGUGUAAAUCCUCGAGGACCGGUACGGCCGCCACUCGAACGAGUGUAAGAUGAAUGUUACAUUCAUC”: the “apparent Kd” value with MS2 coat protein [2] (setting [5]) is 105 nM; with MS2 coat protein [2] (setting [6]) it was 38.3 nM.

In the case of “GCCGCUGCCGCGGUGUGUGUGGGUGGGUGACGAGGACCGGUACGGCCGCCACUCGCGAUCGCACAUGAGGAUCACCCAUGUGUAA”, the “apparent Kd” value is 15 nM with MS2 coat protein [2] (setting [7]) and 21.8 nM in the series with MS2 coat protein [2] (setting [8]).

For the sequence “GUUGAGACCUCGGCCGCCACUCGCCAUGAGGAUCUCCCAUGUAACAUGAGGAUCACCCAUGUACUGAGGACCGGGAGGUCCUUGU”, the “apparent Kd” value in the series with MS2 coat protein [2] (setting [5]) came to 12.4 nM; in the series with MS2 coat protein [2] (setting [6]), 21.6 nM.

Take “UGGUACUAGGCGGCCGCCACUGGGAGAUACAUGAGGAUCACCCAUGUUUAAUGCCGAGAGGCAACUAGGACCGGGCCUAGUACAU”: the “apparent Kd” value with MS2 coat protein [2] (setting [5]) was found to be 117 nM; in the series on MS2 coat protein [2] (setting [6]), 26.5 nM.

Consider “ACAUGAGGAUCACCCAUGUGUGUAAGUCCUCGAGGACCGGUACGGCCGCCACUCGAUUGAGUGUAAGUUGAAUGUAACAUUCAAC”, for which the “apparent Kd” value was 16.7 nM in the series on MS2 coat protein [2] (setting [5]) and 13.8 nM in the series on MS2 coat protein [2] (setting [6]).

As to “UAUAUAUAUCACGAACUGUGGUGUAUGUCUCGAGGACCGGUACGGCCGCCACUCGCGCGGCCUCACAUGAGGAUCACCCAUGUUG”, the “apparent Kd” value is 44.6 nM in the series on MS2 coat protein [2] (setting [7]) and 46 nM in the series on MS2 coat protein [2] (setting [8]).

“AAUAGUCCUCGACAUGAGGAUCACCCAUGUCGAGGACCGGUACGGCCGCCACUCGACAUGAGGAUCACCCAUGUUGAGUGAUAAA”: the “apparent Kd” value worked out at 8.34 nM in the series with MS2 coat protein [2] (setting [7]) and 7.72 nM in the series with MS2 coat protein [2] (setting [8]).

For “GGCUUCAACUCGGCCGCCACUGGUGAUCCUCAUGUACAUGAGGAUCACCCAUGUACAUGAGACUACAGGACCGGGAGAUCAGCAA”, the entries for the “apparent Kd” value in the series with MS2 coat protein [2] (setting [5]) and with MS2 coat protein [2] (setting [6]) were 8.34 nM and 7.7 nM, respectively.

In the case of “UCAGAUGAGGCGGCCGCCACUCGCGGAUAACGAUAGAUUAACAUGAGGAUCACCCAUGUGUCAUGGAGGACCGGGCCCAUGACAU”, the “apparent Kd” value amounted to 27.9 nM in the series with MS2 coat protein [2] (setting [5]) and 23.7 nM in the series with MS2 coat protein [2] (setting [6]).

Regarding “AGCAUCUAGUCGGCCGCCACUCUUAUUACAUGAGGAUCACCCAUGUUUAAUUCAUGGUUAUAUUUGAGGACCGGGACAUUUGCAU”, the “apparent Kd” value in the series on MS2 coat protein [2] (setting [7]) was 61.7 nM; in the series with MS2 coat protein [2] (setting [8]), 55.8 nM.

Consider “UAUCGUCAGACGGCCGCCACUAGAACAUGAGGAUCACCCAUGUACUAGUGGCAUACCUCAUGAACUAGGACCGGGUCUGACGAAU”, for which the “apparent Kd” value in the series on MS2 coat protein [2] (setting [7]) came out at 9.33 nM; in the series on MS2 coat protein [2] (setting [8]), 9.25 nM.

For “AUUUAUUAGACGGCCGCCACUUGAAAGCGACCUCAUAAAUGGGAACAUGAGGAUCACCCAUGUAAGAGGACCGGGUCUAGUAGAU”, the “apparent Kd” value with MS2 coat protein [2] (setting [5]) was 104 nM; in the series with MS2 coat protein [2] (setting [6]) it was 300 nM.

Consider “ACAUGAGGAUCACCCAUGUCAUGAGGUUCACGAGGACCGGUACGGCCGCCACUCGGGCUUCGGAUCACGGAUGUACAUGAUGAUC”, for which the “apparent Kd” value was determined as 84 nM in the series on MS2 coat protein [2] (setting [5]) and 51.6 nM in the series on MS2 coat protein [2] (setting [6]).

In the case of “CGAUUUAAGACGGCCGCCACUAUUAAGUAACAAAAUAAACAUGAGGAUCACCCAUGUACAUGGGAUAGGACCGGGUCCAAUAUCG”, the “apparent Kd” value with MS2 coat protein [2] (setting [5]) is 57.2 nM; in the series with MS2 coat protein [2] (setting [6]), 28.4 nM.

Consider “GGCCAUGGAAACAUGGCGGCGGCAUAUGCGCGAGGACCGGUACGGCCGCCACUCGGGCAACAUGAGGAUCACCCAUGUUCCUCAU”, for which the “apparent Kd” value in the series with MS2 coat protein [2] (setting [7]) was found to be 211 nM; in the series on MS2 coat protein [2] (setting [8]) it was 454 nM.

As for “CGCCACUCGAGUGAUCCUCACGAGUGGCUACGAGGACCGGUACGGCCGCCACUCGAAUUAACAUGAGGAUCACCCAUGUAAUCCA”, the “apparent Kd” value in the series with MS2 coat protein [2] (setting [5]) amounted to 86.3 nM; in the series with MS2 coat protein [2] (setting [6]), 62.5 nM.

Turning to “ACAUGAGGAUCACCCAUGUACGGUAUCAAUCGAGGACCGGUACGGCCGCCACUCGGAAAUAGAAGCGAUUAUUAGUGUUCUUUGU”, the “apparent Kd” value in the series on MS2 coat protein [2] (setting [5]) turned out to be 16.2 nM; in the series with MS2 coat protein [2] (setting [6]), 15.1 nM.

As for “AGAUUCGACACGGCCGCCACUUGUGGUGGAUUAUCCUAUGUAAGACAUGAGGAUCACCCAUGUACAAGGACCGGGUGUUGAGUCU”, the “apparent Kd” value was determined as 308 nM in the series on MS2 coat protein [2] (setting [7]) and 93.1 nM in the series with MS2 coat protein [2] (setting [8]).

Turning to “AGUGUCGGAGCGGCCGCCACUAGCACAUCUGGUCGCCAUGGCAACAUGAGGAUCACCCAUGUUGCUAGGACCGGGCUCAAUAUUU”, the results for the “apparent Kd” value in the series on MS2 coat protein [2] (setting [7]) and in the series on MS2 coat protein [2] (setting [8]) were 9.38 nM and 10.7 nM, respectively.
